Results from ChEMBL document CHEMBL1157723, “Synthesis and anti-viral activity of azolo-adamantanes against influenza A virus” (Bioorg Med Chem, 2010).
Converted amounts (≈) assume the structure as drawn.

How the values were obtained:
MDCK = experiment: Cytotoxicity against MDCK cells after 48 hrs by MTT assay; assay type: cell-based, Canis lupus familiaris; conditions: dog
How it was run: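 MDCK cells were grown to monolayer in MEM with 5% fetal calf serum and washed with serum-free MEM. Compounds came from 5 mg/ml DMSO stocks as twofold dilutions of 1000–1 µg/ml in MEM, 48 h at 37 °C. After PBS washes, MTT (0.5 mg/ml) was added for 60 min at 37 °C, the deposit dissolved in DMSO and OD read at 535 nm. CTD50 is the concentration reducing viability 50%.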

Influenza A virus = experiment: Antiviral activity against Influenza A virus (A/Puerto Rico/8/34(H1N1)) infected in MDCK cells assessed as virus yield after 48 hrs end-point dilution method; assay type: functional, organism-based; conditions: A/Puerto Rico/8/1934(H1N1)
How it was run: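 MDCK monolayers were exposed to serial twofold compound dilutions in MEM with 2 mM arginine, 2 mM glutamine and 2 µg/mL trypsin for 1 h at 37 °C, then infected and cultured 48 h at 36 °C. Supernatant was tested by hemagglutination with 1% chicken erythrocytes (1 h, room temperature) and titre by end-point dilution. ED50 is the concentration decreasing virus production […].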

[1] = Selectivity index, ratio of CTD50 for MDCK cells to EC50 for Influenza A virus (A/Puerto Rico/8/34(H1N1)); assay type: toxicity, cell-based; conditions: dog, read-out: Selectivity Index
How it was run: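 Ratio of CTD50 (MDCK, MTT after 48 h) to ED50 (PR8 yield in MDCK by hemagglutination end-point titration after 48 h at 36 °C), both from twofold dilution series.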

| SMILES | Activity (MDCK) [µg/mL] | EC50 (Influenza A virus) [µg/mL] | selectivity ratio [1] |
| --- | --- | --- | --- |
| Sc1nnnn1-c1ccccc1 | 151 | > 200 | < 1 |
| O=S(=O)([O-])O.c1ccc(-n2n[n+](C34CC5CC(CC(C5)C3)C4)nc2SC23CC4CC(CC(C4)C2)C3)cc1 | 289 | 57 | 5 |
| Cc1ncn(C23CC4CC(CC(C(C)N)(C4)C2)C3)n1.Cl.Cl (stereo unspecified) | 960 | 62 | 15 |
| CCn1n[n+](C23CC4CC(CC(C4)C2)C3)nc1[S-] | 125 | 3 (≈ 11.3 µM) | 41 |
| O=c1[nH]nnn1-c1ccccc1 | > 1000 | 294 (≈ 1810 µM) | 3 |
| Cc1nnn(C23CC4CC(CC(C4)C2)C3)n1 | 569 | 77 (≈ 353 µM) | 7 |
| CC(N)C12CC3CC(C1)CC(n1cnc(Cl)n1)(C3)C2.Cl (stereo unspecified) | 140 | 15 | 9 |
| CC(N)C12CC3CC(C1)CC(n1ncnn1)(C3)C2.Cl (stereo unspecified) | 423 | 23 | 18 |
| O=C(O)c1nn(C23CC4CC(CC(C4)C2)C3)cc1Br | 443 | 300 (≈ 922 µM) | 1 |
| CC(N)C12CC3CC(C1)CC(n1cnc([N+](=O)[O-])n1)(C3)C2.Cl (stereo unspecified) | 131 | 120 | 1 |
| Cc1nnn(C23CC4CC(CC(N)(C4)C2)C3)n1.Cl | 213 | 13 | 16 |
| CCc1nnn(C23CC4CC(CC(N)(C4)C2)C3)n1.Cl | 262 | 25 | 10 |
| CCOC(=O)Cc1nnn(C23CC4CC(CC(N)(C4)C2)C3)n1.Cl | 127 | 18 | 7 |
| NC1N=NC(Cc2nnn(C34CC5CC(CC(C5)C3)C4)n2)=N1 (stereo unspecified) | 0.18 | 0.09 (≈ 0.3 µM) | 2 |
| Cl.NC12CC3CC(C1)CC(n1cncn1)(C3)C2 | 1489 | 123 | 12 |
| Cl.NC12CC3CC(C1)CC(n1cnc(Br)n1)(C3)C2 | 620 | 111 | 6 |

| SMILES | Activity (MDCK) [µg/mL] | EC50 (Influenza A virus) [µg/mL] | selectivity ratio [1] |
| --- | --- | --- | --- |
| O=C(O)Cc1nnn(C23CC4CC(CC(C4)C2)C3)n1 | > 500 | 71 (≈ 271 µM) | > 7 |
| CCCCOC(=O)Cc1nnn(C23CC4CC(CC(C4)C2)C3)n1 | < 1 | > 1 | < 1 |
| c1nnn(C23CC4CC(CC(C4)C2)C3)n1 | 253 | 56 (≈ 274 µM) | 5 |
| Cc1nn(C23CC4CC(CC(C4)C2)C3)c(C)c1N | 600 | 100 (≈ 408 µM) | 6 |
| [S-]c1n[n+](C23CC4CC(CC(C4)C2)C3)nn1-c1ccccc1 | 300 | 130 (≈ 416 µM) | 2 |
| Cc1nnn(C23CC4CC(CC(C(C)N)(C4)C2)C3)n1.Cl (stereo unspecified) | 242 | 8 | 30 |
| S=c1[nH]nnn1C12CC3CC(CC(C3)C1)C2 | 167 | 15 (≈ 63.5 µM) | 11 |
| OC12CC3CC(C1)CC(n1nn[nH]c1=S)(C3)C2 | 146 | 8 (≈ 31.7 µM) | 18 |
| c1nnnn1C12CC3CC(CC(C3)C1)C2 | 281 | 11 (≈ 53.8 µM) | 25 |
| Cl.NC12CC3CC(C1)CC(n1ncnn1)(C3)C2 | 552 | 22 | 25 |
| Clc1ncn(C23CC4CC(CC(C4)C2)C3)n1 | 583 | 59 (≈ 248 µM) | 10 |
| OC12CC3CC(C1)CC(N=C=S)(C3)C2 | > 500 | 150 (≈ 717 µM) | > 3 |
| CCc1nnn(C23CC4CC(CC(C(C)N)(C4)C2)C3)n1.Cl (stereo unspecified) | 299 | 6 | 50 |
| c1ncn(C23CC4CC(CC(C4)C2)C3)n1 | 358 | 77 (≈ 379 µM) | 5 |
| CCOC(=O)Cc1nnn(C23CC4CC(CC(C4)C2)C3)n1 | > 1000 | 232 (≈ 799 µM) | 4 |
| CC(N)C12CC3CC(CC(C3)C1)C2 (stereo unspecified) [RIMANTADINE] | 60 | 5 (≈ 27.9 µM) | 12 |
